# Assay results from ChEMBL document CHEMBL1148841, “Synthesis, structural revision, and antioxidant activities of antimutagenic homoisoflavonoids from Hoffmanosseggia intricata” (Bioorg Med Chem Lett, 2007).
# Tests used:
# [1] = Antioxidant activity assessed as superoxide scavenging activity by NBT reduction assay; type: functional
# Procedure, shortened: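 Superoxide radicals produced in vitro by a non-enzymatic system; scavenging followed by nitro blue tetrazolium photoreduction, read spectrophotometrically at 560 nm; activity given as the concentration giving 50% inhibition (IC50).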
# [2] = tested on: Radical scavenging activity; assay: Antioxidant activity assessed as DPPH free radical scavenging activity; type: functional
# Procedure, shortened: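 Scavenging measured as reduction of the coloured DPPH (1,1-diphenyl-2-picrylhydrazyl) radical in methanolic solution; activity given as IC50.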
SMILES,IC50 [1] [µM],IC50 [2] [µM]
O=C1/C(=C/c2ccc(O)c(O)c2)COc2c1ccc(O)c2O,8.5,4.5
O=C1O[C@H]([C@@H](O)CO)C(O)=C1O [ASCORBIC ACID],852,25.1
COc1ccc(O)c(C(C)(C)C)c1.COc1ccc(O)cc1C(C)(C)C [BUTYLATED HYDROXYANISOLE],966,34

# Further lines, results first:
IC50 [1] [µM],IC50 [2] [µM],SMILES
26.5,8.3,O=C1/C(=C/c2ccc(O)cc2)COc2c1ccc(O)c2O
30.1,10.1,COc1ccc(/C=C2\COc3c(ccc(O)c3O)C2=O)cc1 [INTRICATINOL]
> 200,> 200,COc1ccc(/C=C2\COc3c(ccc(OC)c3O)C2=O)cc1 [INTRICATIN]
